In publication PMC11559620 (Science Advances, 2024):
Numbering of substitutions follows the chain as printed. Names may count otherwise. Ends that are not written are not given here.

Experiments:
CML18 [1] = assay: Yeast two-hybrid assay, interaction with CML18; assay type: cell-based, Arabidopsis; conditions: for interaction with CML18 (Y2H): C-terminal cytosolic fragments, selective YNB media
Method in brief: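 Strain AH109 was cotransformed with NHX C-terminal fragments in pGBKT7 (GAL4 BD) and CML17 or CML18 in pGADT7 (GAL4 AD), selected on YNB-Trp-Leu. Cultures were grown at 28°C to saturation (OD600 ~2), then 5-μl drops of 10-fold dilutions were spotted on YNB-Trp-Leu, -His-Trp-Leu and -Ade-Trp-Leu. Plates were incubated at 28°C for 3–4 days. p53/pSV40 served as positive control, empty vectors as negative.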

yeast vacuoles = assay: Vacuolar pH of yeast by BCECF-AM; assay type: cell-based, Saccharomyces cerevisiae; conditions: n = 8
CML18 [2] = assay: Bimolecular fluorescence complementation, interaction with CML18; assay type: cell-based, Arabidopsis; conditions: leaves of N. benthamiana
Method in brief: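 Agrobacterium GV3101 carrying BiFC constructs was co-infiltrated with a p19-transformed strain into 5- to 6-week-old N. benthamiana leaves. Full-length NHX1 or NHX2 and CML18 were each fused to complementary halves of eYFP. Empty pSPYCE(M) served as negative control. The lower epidermis was imaged by confocal microscopy (515-nm laser, 60× objective) under constant imaging settings, using a YFP filter.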

CML18 [3] = target: T1, CML18 (Arabidopsis thaliana, UniProt Q9M8U1); assay: Isothermal titration calorimetry, CBD peptide; assay type: binding
T1 sequence (Q9M8U1 1-165): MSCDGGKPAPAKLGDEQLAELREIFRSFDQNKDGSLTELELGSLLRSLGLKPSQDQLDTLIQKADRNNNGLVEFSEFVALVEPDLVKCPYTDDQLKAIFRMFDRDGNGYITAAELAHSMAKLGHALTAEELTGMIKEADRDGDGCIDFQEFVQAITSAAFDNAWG
Method in brief: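 ITC at 25°C: 200 μM CML18 was titrated into 20 μM CBD peptide in 2-μl injections at 150-s intervals, stirred at 750 rpm, in buffer C (pH 6.3) or D (pH 8.3), with 18 μM EGTA or 180 μM Ca2+. Heats from ligand-into-buffer controls were subtracted. Two titrations were run for each of two independent protein preparations.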

CML18 [4] = target: T1, CML18; assay: Far-UV circular dichroism of CML18:CML-BD complex; assay type: binding
Method in brief: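 Far-UV CD (320–202 nm, 20°C, 1.0-mm quartz cuvette) of decalcified CML18, the synthetic CBD peptide, and a 1:1 protein:peptide mixture, each at pH 6.3 and 8.3. The spectrum expected for non-interacting samples was calculated as the sum of the two individual spectra and compared with the mixture.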

[5] = Far-UV circular dichroism of CML18; assay type: physicochemical
Method in brief: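 CML18 was decalcified by dialysis against 20 mM EGTA, then re-dialysed into EGTA-free buffer C (20 mM MES pH 6.3, 80 mM KCl, 5 mM NaCl, 2 mM DTT) or buffer D (same, with 20 mM tris pH 8.3). Far-UV CD spectra (320–202 nm) were recorded at 0.2 mg/ml, 20°C, 1.0-mm quartz cuvette, with 180 μM Ca2+ or 18 μM EGTA.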

Tryptophan = assay type: physicochemical
Method in brief: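 Decalcified CML18 was dialysed into buffer C (20 mM MES pH 6.3) or D (20 mM tris pH 8.3), both with 80 mM KCl, 5 mM NaCl, 2 mM DTT. Samples of 10 μl at 25 μM were loaded into UV capillaries and heated from 35 to 95°C at […]. The initial Trp emission ratio (350/330 nm) was taken at the start. For Ca2+ titrations, 20 μM EGTA was kept constant.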

NHX1 = conditions: ref [15]; cited from earlier work
AXT3K strain = assay: Complementation assay, hygromycin B resistance of yeast AXT3K; assay type: cell-based, Saccharomyces cerevisiae; conditions: YPD + HygB (50 μg/ml), 30°C
C terminus of NHX1 = assay: Yeast two-hybrid assay, dimerization with C terminus of NHX1; assay type: cell-based, Arabidopsis; conditions: fig. S2; cytosolic C-terminal domains

NHX1∆CBD: NHX1 with the CBD deleted (residues S486 to G516)
interaction with CML18 (Y2H) (CML18 [1]): tested negative | vacuolar pH (pHvac) (yeast vacuoles): overly acidic | interaction with CML18 (BiFC) (CML18 [2]): lost the interaction with CML18

DSIRGFLTRPTRTVHYYWRQFDDSFMRPVFGGR [CML-BD]
complex formation with CML18 (CML18 [3]; pH 6.3, presence of Ca2+): high-affinity complex is formed | CML-BD binding sites per CML18 monomer (CML18 [3]; pH 6.3, model fit, equal affinity): two CML-BD binding sites with equal affinity per CML18 monomer | helical content in solution (CML18 [4]; far-UV CD, 20°C, peptide alone): no helical content | binding of CML18 to CBD peptide, pH dependence (CML18 [4]; far-UV CD, pH 6.3 versus 8.3): mostly favored at acidic pH | α-helical content of the mixture with CML18 (CML18 [4]; pH 6.3, 1:1 protein:peptide, far-UV CD, relative to CML18 alone): increased α-helical content | interaction with CML18 (CML18 [4]; pH 8.3, absence of Ca2+): no interaction is observed | helicity of the mixture with CML18 (CML18 [4]; pH 8.3, 1:1 protein:peptide, far-UV CD): only a small increase in helicity

B1: CML18: calmodulin-like protein of Arabidopsis, At3g03000 (protein)
chain: T1 sequence (Q9M8U1 1-165)
modifications: left off: cYFP (C-terminal half of YFP), C-terminal, kept
CD spectrum change upon addition of Ca2+ or EGTA ([5]; 180 μM Ca2+ or 18 μM EGTA, pH 6.3 and 8.3): no noticeable changes in the spectrum | CD peak at 222 nm ([5]; pH 6.3 compared to pH 8.3, 0.2 mg/ml, 20°C): clear increase of the peak at 222 nm at pH 6.3 compared to pH 8.3 | W164 fluorescence red shift (Tryptophan; pH 6.3 versus pH 8.3, 350/330 nm, 25 μM CML18): remarkable red shift | effect on K+/H+ and Na+/H+ exchange rates of NHX1 (NHX1): inhibition | effect on K+/H+ transport by NHX1 (NHX1): inhibit

B2: CML18-D161N (protein, UniProt Q9M8U1 1-165, looked up, variant D161N)
Probable calcium-binding …: T1 sequence (Q9M8U1 1-165) with D161N
far-UV CD spectrum compared with WT at pH 6.3 ([5]; fig. S6): nearly identical to that of the WT protein at pH 6.3 | 350-nm/330-nm emission ratio, pH dependence (Tryptophan; pH 6.3 and 8.3): remained constant regardless of pH

B3: NHX2: vacuolar exchanger; C-terminal residues G434 to P546 in Y2H (protein, UniProt Q56XP4 434-546, looked up, fragment)
chain: GMLTKPLIRYLMPHQKATTSTTSMLSDDSTPKSIHIPLLDGEQLDSFELPGSHQDVPRPNSLRGFLMRPTRTVHYYWRQFDDAFMRPVFGGRGFVPFVPGSPTERSSHDLSKP
interaction with CML18 (Y2H) (CML18 [1]): strongly | HygB resistance / protein activity in AXT3K (AXT3K strain): suppressed the HygB sensitivity | interaction with CML18 (BiFC) (CML18 [2]): interacted with CML18 | homodimerization / heterodimerization (Y2H) (C terminus of NHX1): positive results

B4: W502A: NHX1 mutant in the CBD (protein, UniProt Q68KI4 1-538, looked up, variant W502A)
Sodium/hydrogen exchanger 1: MLDSLVSKLPSLSTSDHASVVALNLFVALLCACIVLGHLLEENRWMNESITALLIGLGTGVTILLISKGKSSHLLVFSEDLFFIYLLPPIIFNAGFQVKKKQFFRNFVTIMLFGAVGTIISCTIISLGVTQFFKKLDIGTFDLGDYLAIGAIFAATDSVCTLQVLNQDETPLLYSLVFGEGVVNDATSVVVFNAIQSFDLTHLNHEAAFHLLGNFLYLFLLSTLLGAATGLISAYVIKKLYFGRHSTDREVALMMLMAYLSYMLAELFDLSGILTVFFCGIVMSHYTWHNVTESSRITTKHTFATLSFLAETFIFLYVGMDALDIDKWRSVSDTPGTSIAVSSILMGLVMVGRAAFVFPLSFLSNLAKKNQSEKINFNMQVVIWWSGLMRGAVSMALAYNKFTRAGHTDVRGNAIMITSTITVCLFSTVVFGMLTKPLISYLLPHQNATTSMLSDDNTPKSIHIPLLDQDSFIEPSGNHNVPRPDSIRGFLTRPTRTVHYYARQFDDSFMRPVFGGRGFVPFVPGSPTERNPPDLSKA
interaction with CML18 (Y2H) (CML18 [1]): essential for the interaction | HygB resistance / protein activity in AXT3K (AXT3K strain): inactive

B5: D506A: NHX1 mutant in the CBD (protein, UniProt Q68KI4 1-538, looked up, variant D506A)
Sodium/hydrogen exchanger 1: B4 Sodium/hydrogen exchanger 1 with A502W, D506A
interaction with CML18 (Y2H) (CML18 [1]): essential for the interaction | HygB resistance / protein activity in AXT3K (AXT3K strain): inactive

B6: H499L: NHX1 mutant within the CBD (protein, UniProt Q68KI4 1-538, looked up, variant H499L)
Sodium/hydrogen exchanger 1: B4 Sodium/hydrogen exchanger 1 with H499L, A502W
interaction with CML18 (Y2H) (CML18 [1]): not as strong as with the WT NHX1 | growth of cells coexpressing CML18 (Y2H) (CML18 [1]; YNB-His): able to grow | growth of cells coexpressing CML18 (Y2H) (CML18 [1]; YNB-His-Ade): not in the more stringent media YNB-His-Ade | HygB resistance / protein activity in AXT3K (AXT3K strain): supported grow | vacuolar pH (pHvac) (yeast vacuoles): no substantial differences

B7: H479L-H499L (protein, UniProt Q68KI4 1-538, looked up, variant H479L H499L)
Sodium/hydrogen exchanger 1: B4 Sodium/hydrogen exchanger 1 with H479L, H499L, A502W
HygB resistance / protein activity in AXT3K (AXT3K strain): supported grow | vacuolar pH (pHvac) (yeast vacuoles): no substantial differences

B8: H479L: NHX1 mutant outside the CBD, control (protein, UniProt Q68KI4 1-538, looked up, variant H479L)
Sodium/hydrogen exchanger 1: B4 Sodium/hydrogen exchanger 1 with H479L, A502W
HygB resistance / protein activity in AXT3K (AXT3K strain): supported grow | vacuolar pH (pHvac) (yeast vacuoles): no substantial differences

B9: H285L (protein, UniProt Q68KI4 1-538, looked up, variant H285L)
Sodium/hydrogen exchanger 1: B4 Sodium/hydrogen exchanger 1 with H285L, A502W
HygB resistance / protein activity in AXT3K (AXT3K strain): inactive

B10: Y286A (protein, UniProt Q68KI4 1-538, looked up, variant Y286A)
Sodium/hydrogen exchanger 1: B4 Sodium/hydrogen exchanger 1 with Y286A, A502W
HygB resistance / protein activity in AXT3K (AXT3K strain): inactive

B11: NHX4: vacuolar exchanger; C-terminal residues T437 to C529 in Y2H (protein)
chain: TKPLVNYLLPQDASHNTGNRGKRTEPGSPKEDATLPLLSFDESASTNFNRAKDSISLLMEQPVYTIHRYWRKFDDTYMRPIFGGPRRENQPEC
modifications: left off: Gal4 DNA-binding domain (vector pGBKT7), end not stated, kept
interaction with CML18 (Y2H) (CML18 [1]): strongly
